Screening data as filed in PubChem BioAssay.
The list is not random: actives were taken first. Their share in the collection is about 2.3%.
TRPC4 block: blocks the mouse TRPC4 cation channel; HEK293 TRPC4beta/mu-opioid, DAMGO-evoked Fluo4 calcium flux; hits give low values; B-score at 10 µM; AID 2247; Q9QUQ5; 300,000 tested, 0.39% active;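 active = B-score over 3 SD under the library average, no early fluorescence shift, positive overall ratio signal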
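Material: HEK293 cells with stable TRPC4beta plus mu-opioid receptor expression / Probe or stimulus: DAMGO in two steps, submaximal then maximal / Compound: single concentration per test compound / Technique: kinetic Fluo4 fluorescence imaging of calcium influx / Read-out: per-well B score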
TRPC6 inhibitor: inhibitors of mouse TRPC6 channel. Q61143. 310,000 tested, 1.1% active. HEK293-TRPC6, membrane potential dye, ACh-evoked depolarization; hits give low values. B-score at 10 µM;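 active = B-score under library mean minus 3 SD, initial fluorescence not abnormally high, positive integrated signal ratio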;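 note: B-score derived from integrated fluorescence ratio over the kinetic read; more negative B-score means stronger inhibition of depolarization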
Target sequence (Q61143 whole entry, looked up): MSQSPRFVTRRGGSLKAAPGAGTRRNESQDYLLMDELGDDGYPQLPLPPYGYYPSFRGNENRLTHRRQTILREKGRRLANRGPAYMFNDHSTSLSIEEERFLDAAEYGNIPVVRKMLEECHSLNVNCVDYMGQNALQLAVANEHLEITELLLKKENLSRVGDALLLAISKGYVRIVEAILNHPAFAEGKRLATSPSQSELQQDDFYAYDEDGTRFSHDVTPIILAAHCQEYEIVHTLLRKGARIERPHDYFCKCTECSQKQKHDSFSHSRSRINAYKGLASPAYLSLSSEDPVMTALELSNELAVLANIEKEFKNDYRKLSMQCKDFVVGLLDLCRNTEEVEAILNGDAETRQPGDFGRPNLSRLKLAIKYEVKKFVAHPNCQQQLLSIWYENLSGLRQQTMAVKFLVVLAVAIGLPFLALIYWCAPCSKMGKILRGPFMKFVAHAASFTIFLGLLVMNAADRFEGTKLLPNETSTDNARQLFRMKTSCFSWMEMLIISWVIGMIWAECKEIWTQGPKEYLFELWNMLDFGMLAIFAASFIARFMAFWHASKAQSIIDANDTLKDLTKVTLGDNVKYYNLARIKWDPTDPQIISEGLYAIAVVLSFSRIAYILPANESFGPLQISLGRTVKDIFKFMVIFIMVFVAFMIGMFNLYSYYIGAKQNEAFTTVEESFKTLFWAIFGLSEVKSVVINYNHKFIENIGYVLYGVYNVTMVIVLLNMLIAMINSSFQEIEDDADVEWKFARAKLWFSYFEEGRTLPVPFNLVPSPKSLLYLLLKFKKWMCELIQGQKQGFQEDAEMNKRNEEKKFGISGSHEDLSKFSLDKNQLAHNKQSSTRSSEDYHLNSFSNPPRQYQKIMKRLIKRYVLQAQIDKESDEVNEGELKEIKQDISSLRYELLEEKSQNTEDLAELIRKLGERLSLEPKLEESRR
TRPC4 act: activators of mouse TRPC4 channel | Q9QUQ5 | HEK293 TRPC4beta/mu-opioid, Fluo4 calcium fluorescence; hits give high values | B-score at 10 µM | AID 2237 | 310,000 tested, 0.49% active;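 active = B-score above 5 SD of library B-scores, and initial fluorescence ratio not above library mean plus 5 SD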;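 note: positive B-score marks a calcium rise read as TRPC4 activation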
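Assay system – TRPC4beta and mu-opioid receptor HEK293 stable cells · Measured by – Fluo4 fluorescence, kinetic · Schedule – dye loading 45 min room temperature, 110 s kinetic read · Read-out – B-scored integrated calcium fluorescence ratio · Controls – buffer and maximal DAMGO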
TRPC4 potent: allosteric potentiators of mouse TRPC4 channel; 310,000 tested, 0.42% active; Q9QUQ5; B-score at 10 µM; HEK293 TRPC4beta/mu-opioid, DAMGO EC20, Fluo-4 Ca2+ flux; hits give high values;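 active = B-score of calcium response area above 5 SD of library B-scores, with initial fluorescence ratio within 5 SD of library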
TRPC6 act: mouse TRPC6 channel activation; HEK293-TRPC6 membrane potential dye fluorescence; hits give high values; B-score at 10 µM; 310,000 tested, 0.13% active;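 active = B-score of the integrated fluorescence ratio above library mean plus 3 SD, and starting fluorescence ratio within library mean plus 5 SD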;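 note: higher score means more depolarization so channel activation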
HEK293 MPD ctr: parental HEK293 nonspecific activity of TRPC6 modulators; 2,400 tested, 51% active; shares compounds with TRPC6 inhibitor; AID 488924; membrane potential dye fluorescence; membrane potential signal change, % at 10 µM;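 active = membrane potential signal moves up or down beyond 5 SD from buffer-only wells, on both duplicate plates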
HEK293 MPD ctr 2: second check of TRPC6 modulator effects in parental HEK293 cells; membrane potential dye fluorescence; after compound, maximal acetylcholine stimulation; 2,400 tested, 14% active; shares compounds with TRPC6 inhibitor; inhibition, % at 10 µM;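 active = membrane potential signal drops by more than 5 SD from the mean control signal, in both duplicate plates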
TRPC4 ctr mod: mouse TRPC4 off-target activity of TRPC6 modulators | AID 488927 | 2,400 tested, 69% active | percent change from control (negative = decrease, positive = increase), % at 10 µM | HEK293 TRPC4/mu-opioid, membrane potential fluorescence | shares compounds with TRPC6 inhibitor;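 active = membrane potential signal moved up or down beyond 5 SD of buffer control wells, in both duplicate plates, actives on both sides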
TRPC4 ctr inh 2: second selectivity test of TRPC6 modulators against mouse TRPC4; shares compounds with TRPC6 inhibitor; HEK293 TRPC4/mu-opioid, membrane potential dye fluorescence; stimulated with maximal-effect DAMGO; inhibition, % at 10 µM; 2,400 tested, 55% active; AID 488928;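 active = drop in membrane potential signal beyond 5 SD of the control wells in both duplicate plates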;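 note: TRPC4 counter screen for TRPC6 hits run under conditions tuned for TRPC6 not TRPC4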
TRPC6 block conf: confirmation of mouse TRPC6 inhibitors. shares compounds with TRPC6 inhibitor. HEK293-TRPC6, membrane potential dye, ACh-evoked depolarization. inhibition, % at 10 µM. 3,300 tested, 43% active;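 active = fluorescence ratio falls more than 5 SD below the full-stimulation control mean, in both duplicate runs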;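 note: integrated fluorescence ratio of peak minus minimum over baseline after agonist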
TRPC6 act conf: confirmation of mouse TRPC6 activators; HEK293-TRPC6 membrane potential dye fluorescence, FDSS; shares compounds with TRPC6 inhibitor; AID 488961; 2,800 tested, 11% active; activation, % at 10 µM;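 active = ratio signal rise beyond 5 SD above unstimulated control wells' mean, seen in both duplicate runs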
Numbers stand for hits; 0 = inactive; - = no result shown; ! = not confirmed by another sample.

SMILES	TRPC4 block	TRPC6 inhibitor	TRPC4 act	TRPC4 potent	TRPC6 act	HEK293 MPD ctr	HEK293 MPD ctr 2	TRPC4 ctr mod	TRPC4 ctr inh 2	TRPC6 block conf	TRPC6 act conf
Cc1cc(N2C(=O)NC(=O)CC2C)c(C)cc1C(C)C (stereo not given)	0	-5.1	0	0	0	0	0	0	0	0	0
COc1cc(Nc2nc3ccccc3nc2NS(=O)(=O)c2ccc([N+](=O)[O-])cc2)cc(OC)c1OC	0	-6.41	0	0	0	-116.5%	0	-26.5%	50.5%	48.5%	0
COC(=O)c1ccc(C(=S)N2CCCCC2)cc1	0	0	0	0	0	-	-	-	-	-	-
COc1ccccc1Nc1nc(N)nc(CSC(=S)N2CCCCC2)n1	0	-9.5	0	0	11	0	0	0	0	0	0
CCOc1ccc(N(C(C)C(=O)Nc2ccc(OC)cc2)S(C)(=O)=O)cc1 (stereo not given)	0	-6.4	0	0	0	0	0	0	0	0	0
Cc1nn(C(=O)N2CCOCC2)c(C)c1C	0	-5.5	0	0	0	0	0	0	0	0	0
Fc1ccccc1NC(=S)N1CCN(Cc2ccccc2)CC1	0	0	0	0	0	-	-	-	-	-	-
CN(CC(=O)Nc1ccc(OC(F)(F)F)cc1)S(=O)(=O)c1cnc[nH]1	0	0	0	0	0	-	-	-	-	-	-
COc1ccc(NC(=O)NC2CCCc3ccccc32)c(OC)c1 (stereo not given)	0	0	0	0	0	-	-	-	-	-	-
CCCCCN1C=CC=C/C1=C\C=C(C#N)C#N	0	-5.3	0	0	15	712%	0	0	0	0	100%
CC1CCN(CCCNC(=O)c2coc3nc4ccccc4nc23)CC1	0	-5.1	0	0	0	0	0	-16%	46%	0	0
Cc1cccc2sc(N(CCCN(C)C)C(=O)c3ccc4ncsc4c3)nc12	0	-5.03	0	0	0	0	0	0	78.0%	45.0%	0
CN1CCc2c(sc3c2c(=O)n(-c2ccccc2)c2nncn32)C1	0	-5.9	0	0	0	-101%	0	-20%	0	0	0
CC(C)c1ccc2c(c1)C(N1CCNCC1)Cc1ccc(F)cc1S2 (stereo not given)	0	0	0	0	0	-	-	-	-	-	-
CCC(=O)N1CCc2cc(OC)c(OC)cc2C1COc1ccc(C(=O)OC)cc1 (stereo not given)	0	0	0	0	0	-	-	-	-	-	-
CN1CCN(C(c2ccc(F)cc2)c2nnnn2Cc2cccs2)CC1 (stereo not given)	0	0	0	0	0	-	-	-	-	-	-
CCc1cccc(NS(=O)(=O)c2ccc3c(c2)NC(=O)CC(=O)N3)c1	0	0	0	0	0	-	-	-	-	-	-
COc1ccc(CCNC2CCc3ccccc3C2)cc1 (stereo not given)	0	0	0	0	0	-	-	-	-	-	-
COc1ccc(S(=O)(=O)N2CCCCC2)cc1NC(=O)c1ccc([N+](=O)[O-])o1	0	0	0	0	0	-	-	-	-	-	-
COc1ccc(Cl)cc1NC(=O)CNC(c1ccccc1)c1ccccc1	0	0	0	0	0	-	-	-	-	-	-
N=c1n(Cc2ccccc2)c2ccccc2n1Cc1ccccc1	0	0	0	0	0	-	-	-	-	-	-
C[n+]1c2n(c3ccccc31)N=C(c1ccccc1)CS2	0	-5.2!	0	0	0	-159%	0	-26%	50%	0	0
OCc1cn(-c2ccccc2)nc1-c1ccc(-c2nn(-c3ccccc3)cc2CO)cc1	0	0	0	0	0	-	-	-	-	-	-
COc1ccc(-c2cc(C(=O)O)c3c(C)nn(-c4ccccn4)c3n2)cc1	0	0	0	0	0	-	-	-	-	-	-
